Experimental data as given in ChEMBL document CHEMBL2176925, “Novel ¹⁸F-labeled benzoxazole derivatives as potential positron emission tomography probes for imaging of cerebral β-amyloid plaques in Alzheimer's disease” (J Med Chem, 2012).

How the values were obtained:
Blood [1] = assay: Drug uptake in ddY mouse blood at 370 kBq/100 ul, iv at 60 mins by gamma-counting analysis; format: ADME, organism-based; details: in vivo, 1 h
Outline: (§1)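 Normal male ddY mice (5 weeks, 20−22 g, n = 5) received 370 kBq of tracer in 100 μL saline with 5% EtOH via tail vein. Mice were sacrificed at set times after injection, and organs were excised, weighed and γ-counted against diluted injectate aliquots. Values are %ID per gram, except stomach and intestine as %ID per organ, given as mean ± SD of 5 mice.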

Brain [2] = assay: Drug uptake in wild type C57BL6 mouse brain at 370 kBq/100 ul after 1 hr by thioflavinS-staining method; format: ADME, tissue-based
Outline: (§2)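 Paraffin sections of brain were used: C57BL6 mice (wild-type, 12 months), human AD (person) and normal human. Sections were deparaffinized through xylene and graded ethanol, then equilibrated 30 min in PBS (0.2 M, pH 7.4). Incubated 1 h at room temperature with tracer, 370 kBq/100 μL, washed 1 min in 50% ethanol and rinsed with water. Imaging plate exposed overnight. Plaques confirmed by thioflavin-S or anti-Aβ1-42 monoclonal immunostaining.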

Blood [3] = assay: Drug uptake in ddY mouse blood at 370 kBq/100 ul, iv at 30 mins by gamma-counting analysis; format: ADME, organism-based; details: in vivo, 0.5 h; outline: as §1
Brain [4] = assay: Drug uptake in healthy human brain at 370 kBq/100 ul after 1 hr by autoradiographic analysis; format: ADME, tissue-based; outline: as §2
Lung = assay: Drug uptake in ddY mouse lung at 370 kBq/100 ul, iv at 10 mins by gamma-counting analysis; format: ADME, organism-based; details: in vivo; outline: as §1
Brain [5] = assay: Drug uptake in wild type C57BL6 mouse brain at 40.7 MBq, iv after 30 mins by autoradiographic analysis; format: ADME, organism-based; details: in vivo, 0.5 h
Outline: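 Wild-type C57BL6 mice (18 months) received 40.7 MBq tracer iv via the femoral vein in 100 μL saline with 5% EtOH. Decapitated at 30 min, and brains frozen in powdered dry ice. 20 μm sections exposed to an imaging plate for 8 h, then the same sections stained with thioflavin-S.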

Intestine = assay: Drug uptake in ddY mouse intestine at 370 kBq/100 ul, iv at 60 mins by gamma-counting analysis; format: ADME, organism-based; details: in vivo, 1 h; outline: as §1
[6] = Displacement of [125I]IMPY from amyloid beta (1 to 42) fibrils after 2 hrs by gamma-counting analysis
Outline: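 Competition binding with aggregated Aβ1-42 fibrils (60 nM final) and [125I]IMPY. Inhibitors were tested at 10⁻⁵–10⁻¹⁰ M (in ethanol) in 0.2 M PBS, pH 7.4, 1 mL, for 2 h at 37 °C with shaking. Nonspecific binding was defined with 1 μM IMPY. Bound ligand was collected by GF/B filtration and γ-counted. Ki was derived from IC50 via Cheng–Prusoff.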

Brain [7] = assay: Drug uptake in healthy human brain at 370 kBq/100 ul after 1 hr by immunohistochemical staining method; format: ADME, tissue-based; outline: as §2
Kidney [8] = assay: Drug uptake in ddY mouse kidney at 370 kBq/100 ul, iv at 2 mins by gamma-counting analysis; format: ADME, organism-based; details: in vivo; outline: as §1
Stomach = assay: Drug uptake in ddY mouse stomach assessed per organ at 370 kBq/100 ul, iv at 30 mins by gamma-counting analysis; format: ADME, organism-based; details: in vivo, 0.5 h
Outline: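 Male ddY mice (5 weeks, 20−22 g, n = 5) received tracer in saline with 5% EtOH, 370 kBq/100 μL, by tail vein. Killed at set times after dosing. Stomach removed, weighed and γ-counted against diluted aliquots of the injected dose. Reported as % injected dose per organ, mean ± SD of 5 mice.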

Kidney [9] = assay: Drug uptake in ddY mouse kidney at 370 kBq/100 ul, iv at 10 mins by gamma-counting analysis; format: ADME, organism-based; details: in vivo; outline: as §1
Brain [10] = assay: Drug uptake in ddY mouse brain at 370 kBq/100 ul, iv at 30 mins by gamma-counting analysis; format: ADME, organism-based; details: in vivo, 0.5 h; outline: as §1
Cortex = assay: Drug uptake in transgenic C57BL6 mouse cortex expressing APP Swedish mutant at 40.7 MBq, iv at 60 mins by microPET imaging; format: ADME, organism-based; details: in vivo, 1 h
Brain [11] = assay: Drug uptake in transgenic C57BL6 mouse brain expressing APP Swedish mutant at 40.7 MBq, iv at 2 mins by microPET imaging; format: ADME, organism-based; details: in vivo
Brain [12] = assay: Ratio of drug uptake in brain at 2 mins to drug uptake in 20 mins in transgenic C57BL6 mouse expressing APP Swedish mutant; format: ADME, tissue-based; details: in vivo
Brain [13] = assay: Drug uptake in wild type C57BL6 mouse brain at 40.7 MBq, iv up to 60 mins by microPET imaging; format: ADME, organism-based; details: in vivo, 1 h
Brain [14] = assay: Ratio of drug uptake in brain at 2 mins to drug uptake in 20 mins in wild type C57BL6 mouse; format: ADME, tissue-based; details: in vivo
Brain [15] = assay: Drug uptake in wild type C57BL6 mouse brain at 40.7 MBq, iv at 2 mins by microPET imaging; format: ADME, organism-based; details: in vivo
Hippocampus = assay: Drug uptake in transgenic C57BL6 mouse hippocampus expressing APP Swedish mutant at 40.7 MBq, iv at 60 mins by microPET imaging; format: ADME, organism-based; details: in vivo, 1 h

Drug uptake (Blood [1])	Drug uptake (Brain [2])	Drug uptake (Blood [3])	Drug uptake (Brain [4])	Drug uptake (Lung)	Drug uptake (Brain [5])	Drug uptake (Intestine)	Ki [6]	Drug uptake (Brain [7])	Drug uptake (Kidney [8])	Drug uptake (Stomach)	Drug uptake (Kidney [9])	Drug uptake (Brain [10])	Drug uptake (Cortex)	Drug uptake (Brain [11])	Ratio (Brain [12])	Drug uptake (Brain [13])	Ratio (Brain [14])	Drug uptake (Brain [15])	Drug uptake (Hippocampus)	SMILES
3.33 % ID/g	Not Active	2.84 % ID/g	Not Active	3.64 % ID/g	Not Active	15.82 % ID/g	3.9 nM	Not Active	8.71 % ID/g	1.51 %ID	5.18 % ID/g	2.5 % ID/g	–	–	–	–	–	–	–	CN(C)c1ccc(-c2nc3cc(OCCOCCOCC[18F])ccc3o2)cc1
4.87 % ID/g	Not Active	4.67 % ID/g	Not Active	5.64 % ID/g	Not Active	23.91 % ID/g	9.3 nM	Not Active	12.88 % ID/g	1.85 %ID	8.45 % ID/g	4.07 % ID/g	Active	Active	1.21	Not Active	1.77	Active	Active	CNc1ccc(-c2nc3cc(OCCOCCOCC[18F])ccc3o2)cc1
